Source: PubChem
Compounds with a hit are over-represented: about 12% of the library has one in this group of screens.
Arbovirus anti: antivirals against arbovirus infection, primary screen, cell-based, full library, 10K replicate subset. arbovirus infection cell-based antiviral screen. inhibition, % at 10 µM. 200,000 compounds, 0.37% hits. AID 1251, 2008; in the data active = inhibition above about 30%
PKD1 kinase inh: inhibitors of human PKD1 kinase, biochemical, fluorescence polarization; inhibition, % (no concentration beside the values); Serine/threonine-protein kinase D1 (Homo sapiens), Q15139; 200,000 compounds, 0.056% hits; PKD1 kinase fluorescence polarization assay
Target sequence (Q15139 whole entry, looked up): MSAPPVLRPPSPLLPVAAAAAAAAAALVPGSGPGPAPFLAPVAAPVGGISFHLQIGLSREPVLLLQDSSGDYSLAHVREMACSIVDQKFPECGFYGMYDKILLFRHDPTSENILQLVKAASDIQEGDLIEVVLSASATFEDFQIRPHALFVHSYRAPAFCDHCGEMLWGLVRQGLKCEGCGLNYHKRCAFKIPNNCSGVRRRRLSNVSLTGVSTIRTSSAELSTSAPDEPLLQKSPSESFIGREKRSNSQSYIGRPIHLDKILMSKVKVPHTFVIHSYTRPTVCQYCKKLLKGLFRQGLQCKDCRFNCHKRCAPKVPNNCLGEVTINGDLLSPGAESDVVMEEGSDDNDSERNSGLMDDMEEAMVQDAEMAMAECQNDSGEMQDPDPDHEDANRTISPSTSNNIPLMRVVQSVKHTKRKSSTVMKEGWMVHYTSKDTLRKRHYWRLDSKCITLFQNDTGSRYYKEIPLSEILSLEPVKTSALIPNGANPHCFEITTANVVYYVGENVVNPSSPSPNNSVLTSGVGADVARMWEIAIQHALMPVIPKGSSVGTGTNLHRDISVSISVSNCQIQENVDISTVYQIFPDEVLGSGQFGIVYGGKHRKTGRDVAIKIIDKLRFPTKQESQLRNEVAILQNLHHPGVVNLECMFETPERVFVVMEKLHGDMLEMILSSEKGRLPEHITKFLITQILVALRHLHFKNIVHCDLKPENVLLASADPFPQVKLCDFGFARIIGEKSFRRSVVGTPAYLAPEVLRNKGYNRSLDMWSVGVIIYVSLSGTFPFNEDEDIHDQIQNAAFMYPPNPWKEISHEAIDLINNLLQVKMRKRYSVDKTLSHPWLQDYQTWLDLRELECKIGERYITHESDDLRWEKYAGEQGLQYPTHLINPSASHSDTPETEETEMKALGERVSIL
Rad51 HR inh: human RAD51 strand exchange inhibitors, primary screen, biochemical, fluorescence. 200,000 compounds, 0.085% hits. hRad51 DNA strand exchange, fluorescence dequenching. inhibition, % at 10 µM. DNA repair protein RAD51 homolog 1 (Homo sapiens), Q06609;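 active = inhibition above 40% at the single screening dose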;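 also: 0% = DMSO control wells and 100% = blanks with heterologous ssDNA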
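Test system: preformed human Rad51 ssDNA filaments; also added: Donor/quencher-labelled 47-bp dsDNA substrate; doses: 10 µM final, single point; times: 37 °C 15-min filament assembly, 30-min compound preincubation, 15-min exchange; detection: FRET fluorescence dequenching, excitation 485 nm, emission 520 nm; read-out basis: Fluorescence-based percent inhibition, control- and blank-normalised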
CHOP inh: inhibitors of CHOP promoter induction, primary screen, cell-based, unfolded protein response, luciferase reporter; 220,000 compounds, 3.8% hits; inhibition, % at 10 µM; CHO-K1 CHOP-promoter luciferase, tunicamycin-induced, 15-18 h;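 active = compounds that reduced the stress-induced luciferase reporter signal by more than about 70% of percent inhibition, limit read from the data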;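 also: 0% = tunicamycin plus vehicle and 100% = wells without tunicamycin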
Wee1 degr inh: Wee1 degradation inhibitors, primary screen, cell-based, HeLa, Wee1K328M-luciferase, luminescence; 220,000 compounds, 1.2% hits; reporter increase, % at 5 µM; HeLa Luc-Wee1K328M stability; 100% = proteasome inhibitor MG132 effect; AID 1321, 2008;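 active = activation above the mean of all tested compounds plus 3 SD, set per screening run, cut at about 8.8% in these data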;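 also: cells exposed to compound for 20 h before luminescence read; 0% = DMSO alone and 100% = MG132 at 30 µM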
L major viab: Leishmania major promastigote growth inhibition, primary screen; 200,000 compounds, 9% hits; inhibition, % at 10 µM; Leishmania major promastigotes, resazurin fluorescence viability;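 also: promastigotes grown with compound for 44 hours at 28 °C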
* marks the source's active call; other numbers are inactive results; . = no result shown. Rule as the data show it, unless noted: active = inhibition above about 50%; inactive = the rest.

SMILES	Arbovirus anti	PKD1 kinase inh	Rad51 HR inh	CHOP inh	Wee1 degr inh	L major viab
Nc1c(C(=O)NCc2ccco2)c2nc3ccccc3nc2n1CCN1CCCCC1	-31.5	-10.1	-5.7	49.5	1.0	64.5*
CC[C@@H](C(N)=O)N1CCCC1=O	11.7	.	3.0	-3.1	-1.2	.
COc1ccc(/C=C2\C(=O)NC(=S)N(C)C2=O)cc1C	-1.4	-1.8	-38.9	-11.2	0.1	-1.3
COC(=O)C(O)(c1ccc(N(C)C)cc1)C(F)(F)F (centres undefined)	14.7	-3.7	-10.2	7.8	-2.0	-0.4
CCOC(=O)C(O)(c1ccc(N(CC)C(=O)COc2ccccc2)cc1)C(F)(F)F (centres undefined)	4.6	-5.7	.	18.5	-1.4	64.6*
CCCCCCC(C)(C)c1ccc([C@@H]2C[C@H](O)CC[C@H]2CCCO)c(O)c1	.	.	.	-25.0	.	.
CCn1c(=O)cc(OCC(=O)N2CCN(Cc3ccc4c(c3)OCO4)CC2)c2ccccc21	-17.5	-5.8	2.8	12.2	-2.0	-1.7
COc1ccc(CC2(CCc3ccncc3)C(=O)NC(=O)NC2=O)cc1	7.1	-2.3	4.7	-0.1	0.5	-8.4
COC(=O)C(O)(c1ccc(NC(=O)Oc2ccccc2)cc1)C(F)(F)F (centres undefined)	1.7	12.0	5.3	7.8	1.3	-1.0
CCCc1c(C)nc(-c2ccc(C)cc2)nc1OC(=O)N(C)C	.	.	16.3	-31.0	-2.1	.
CC(C)OC1CCCC(O)C1CC(=O)O (centres undefined)	.	.	0.3	8.4	7.8	.
COc1ccc(CCNCc2ccncc2)cc1	3.5	6.8	-1.9	49.8	-1.8	90.2*
COc1ccc(CCNC(C)CCc2ccc(OC)cc2)cc1 (centres undefined)	7.0	-2.3	5.8	18.4	1.1	92.7*
CC(NCC#Cc1ccccc1)C(O)c1ccccc1 (centres undefined)	5.4	-3.4	19.6	6.9	0.7	13.6
Oc1ccc2ccccc2c1CN1CC=C(c2ccccc2)CC1	3.0	0.1	13.0	33.8	-2.1	3.6
CC(C)CCn1c(N)c(C(=O)NCc2cccs2)c2nc3ccccc3nc21	-17.2	-2.8	-7.7	95.5*	0.9	22.4
CCN(c1ccc(C(O)(C(=O)OC)C(F)(F)F)cc1)S(=O)(=O)c1ccc(C)cc1 (centres undefined)	7.3	9.8	4.9	-43.7	-0.5	89.0*
O=C1NC(=O)C(CCc2ccccn2)(Cc2ccc3c(c2)OCO3)C(=O)N1CCc1ccccc1 (centres undefined)	-1.3	-10.9	0.9	19.2	1.9	97.7*
CCCCOc1ccc(CN2CCN(CCO)CC2)cc1	-5.0	3.4	-5.4	17.5	2.6	89.3*
CCN(CC)c1ccc(CN2CC=C(c3ccc(F)cc3)CC2)cc1	1.5	-11.3	-2.0	8.2	-0.5	95.7*
CC(C)(C)c1ccc(C(=O)C2CCCN(Cc3ccon3)C2)cc1 (centres undefined)	8.3	-3.9	.	-0.1	5.8	80.1*
Cc1cc(N2CCCCC2)ccc1C=C1C(=O)N(C)C(=S)N(C)C1=O	9.1	-6.5	-15.8	-0.8	5.4	99.5*
COc1cc(C)c(CN2CCN(c3ccccc3)CC2)cc1C	-0.9	2.3	-1.3	35.3	-2.9	20.9
Cc1nn(Cc2ccccc2)c(C)c1C=C1C(=O)NC(=S)NC1=O	-4.4	-11.6	-3.2	1.1	1.8	59.7*
CCn1ncc(/C=C2/CC3C4CC=C5CC(O)CCC5(C)C4CCC3(C)C2=O)c1C (centres undefined)	.	-5.4	.	.	1.9	-6.8
SMILES	Arbovirus anti	PKD1 kinase inh	Rad51 HR inh	CHOP inh	Wee1 degr inh	L major viab
Cn1cnc(CCN)c1	.	.	-5.7	-25.9	.	.
O=C(N/N=C\C1C(=O)NC(=S)N(c2ccccc2)C1=O)c1ccc(O)cc1 (centres undefined)	6.6	-0.6	-1.1	-28.3	3.9	-10.5
COc1ccc(C2SCC(=O)Nc3c2c(C)nn3-c2ccccc2)cc1OC (centres undefined)	-2.9	-4.3	-5.8	-11.7	-2.8	62.4*
Cc1nc(-c2ccc(-c3ccc(C(=O)N4CCc5cc6c(cc54)C4(CCN(C)CC4)CO6)cc3)c(C)c2)no1	.	.	.	17.1	.	.
O=C(NC1CN2CCC1CC2)c1cc(Cl)c([N+](=O)[O-])c2nc[nH]c12 (centres undefined)	-31.8	8.5	.	4.3	-2.7	36.0
CC(C)OP(=O)(Oc1ccc(C(O)C(Cl)(Cl)Cl)cc1)OC(C)C (centres undefined)	.	.	0.0	2.8	-1.7	.
CCOC(=O)N(C)c1ccc(C(O)(C(=O)OC)C(F)(F)F)cc1 (centres undefined)	0.7	-6.7	-2.3	3.2	0.4	92.6*
O=C(Cc1ccc(Cl)c(Cl)c1)N1CCCCC1CN1CCCC1 (centres undefined)	.	.	.	4.9	.	.
CC1Cc2cc3c(cc2C(c2ccc(N)cc2)=NN1)OCO3 (centres undefined)	.	.	.	-20.4	.	.
C[C@]12CC[C@@H](O)CC1CC[C@@H]1[C@@H]2CC[C@]2(C)C(=O)CC[C@@H]12 (some centres undefined)	.	.	.	-2.3	.	.
CCOP(=O)(OCC)C(O)c1ccc(N(C)C)cc1 (centres undefined)	.	.	7.8	3.0	-0.3	.
COC(=O)c1cn(C(=O)c2cccc3ccccc23)c2ccccc12	.	.	2.1	29.9	-2.7	.
Cc1nn(CC(C)C)c(Cl)c1C(=O)O	9.1	3.5	-1.6	-5.6	1.8	5.3
CC1=NN=C(c2ccc(N)cc2)c2cc3c(cc2C1)OCO3	.	.	.	18.4	.	.
CCOC(=O)c1c(C)n(CCOC)c2ccc(O)cc12	4.7	-2.1	8.2	-15.1	9.0*	17.9
COCCCNC(=O)c1c(NC(=O)c2ccco2)n(Cc2ccccc2)c2nc3ccccc3nc12	-2.1	-14.3	-12.8	21.6	3.6	96.8*
CC(C)OC(=O)c1c(N)n(Cc2ccco2)c2nc3ccccc3nc12	-0.9	2.7	.	39.3	1.5	56.3*
CCOC(=O)C(O)(c1ccc(N(C)C(=O)c2ccc(Cl)c(Cl)c2)cc1)C(F)(F)F (centres undefined)	6.6	-8.0	9.6	37.5	0.5	97.2*
CCCCOc1ccc(CC2C(=O)N(C)C(=O)N(C)C2=O)cc1	0.8	2.5	-6.9	-13.3	3.4	-10.2
O=C(CN1CC=C(c2ccccc2)CC1)NC(=O)NCc1ccco1	-1.7	-3.4	-1.1	76.0*	-0.9	-5.4
COc1ccc(C2c3c(nc(C)[nH]c3=O)Oc3c2c(=O)oc2ccccc32)cc1 (centres undefined)	.	.	5.5	19.0	1.4	.
Cc1cc(S(=O)(=O)NC(C)C)ccc1OCC(=O)N1CCN(Cc2ccc3c(c2)OCO3)CC1	0.2	-11.0	0.7	14.2	-1.6	96.0*
COCCCn1c(N)c(C(=O)OCCOC)c2nc3ccccc3nc21	1.1	2.0	-5.8	-19.2	6.8	4.4
